Assays:
Type in all cases: functional
Staphylococcus aureus [1] = test: Antibacterial activity against Staphylococcus aureus 155554A at 1 mg/ml after 24 hrs by agar-well diffusion technique; details: read-out: DIZ
How it was run: (§1)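 Each bacterial strain (0.1 ml) was spread on nutrient agar, and 4 mm wells were cut with a sterile cork borer. Wells were loaded with test chemical at a final 1 mg ml^-1, then incubated at 37 °C for 24 h. Inhibition zone diameters around the wells were measured, averaged over 3 replicas.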

Bacillus subtilis [2] = test: Antibacterial activity against Bacillus subtilis 154921 at 1 mg/ml after 24 hrs by agar-well diffusion technique; details: Bacillus subtilis, 154921, 24 h; read-out: DIZ; how it was run: as §1
Candida albicans [3] = test: Antifungal activity against Candida albicans 155965 at 1 mg/ml after 48 hrs by agar-well diffusion technique; details: Candida albicans, 155965, 48 h; read-out: DIZ
How it was run: (§2)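 Yeast (0.1 ml) was spread on potato dextrose agar, and 4 mm wells were cut with a sterile cork borer. Wells were loaded with test chemical at a final 1 mg ml^-1, then incubated at 25 °C for 48 h. Inhibition zones around the wells were measured, averaged over 3 replicas.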

Pseudomonas aeruginosa [4] = test: Antibacterial activity against Pseudomonas aeruginosa 155250A at 1 mg/ml after 24 hrs by agar-well diffusion technique; details: read-out: DIZ; how it was run: as §1
Escherichia coli [5] = test: Antibacterial activity against Escherichia coli 124300 at 1 mg/ml after 24 hrs by agar-well diffusion technique; details: Escherichia coli, 124300, 24 h; read-out: DIZ; how it was run: as §1
Saccharomyces cerevisiae [6] = test: Antifungal activity against Saccharomyces cerevisiae 156250 at 1 mg/ml after 48 hrs by agar-well diffusion technique; details: Saccharomyces cerevisiae, 156250, 48 h; read-out: DIZ; how it was run: as §2
Serratia marcescens [7] = test: Antibacterial activity against Serratia marcescens 155449 at 1 mg/ml after 24 hrs by agar-well diffusion technique; details: Serratia marcescens, 155449, 24 h; read-out: DIZ; how it was run: as §1
Saccharomyces cerevisiae [8] = test: Antifungal activity against Saccharomyces cerevisiae 156250 at 100 mg/ml after 48 hrs by agar-well diffusion technique; details: Saccharomyces cerevisiae, 156250, 48 h; read-out: DIZ
How it was run: (§3)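 0.1 ml of the yeast spread on potato dextrose agar. 4 mm wells were cut with a sterile cork borer and filled with test solution. Plates were incubated at 25 °C for 48 h. Inhibition zones around the wells were measured, and the mean of 3 replicas was recorded. Cycloheximide served as the antifungal reference.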

Candida albicans [9] = test: Antifungal activity against Candida albicans 155965 at 100 mg/ml after 48 hrs by agar-well diffusion technique; details: Candida albicans, 155965, 48 h; read-out: DIZ; how it was run: as §3
Staphylococcus aureus [10] = test: Antibacterial activity against Staphylococcus aureus 155554A at 100 mg/ml after 24 hrs by agar-well diffusion technique; details: read-out: DIZ
How it was run: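 0.1 ml of the bacterial strain spread on nutrient agar. 4 mm wells were cut with a sterile cork borer and filled with test solution. Plates were incubated at 37 °C for 24 h. Inhibition zone diameters were measured around the wells, and the average of 3 replicas was recorded. Penicillin served as the antibacterial reference.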

Pseudomonas aeruginosa [11] = test: Antibacterial activity against Pseudomonas aeruginosa 155250A at 100 mg/ml after 24 hrs by agar-well diffusion technique; details: read-out: DIZ
How it was run: (§4)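 The penicillin reference was applied at 100 mg ml^-1 in 4 mm wells on nutrient agar plates spread with 0.1 ml of each bacterial strain. Plates were incubated at 37 °C for 24 h, and inhibition zones were measured as the average of 3 replicas.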

Escherichia coli [12] = test: Antibacterial activity against Escherichia coli 124300 at 100 mg/ml after 24 hrs by agar-well diffusion technique; details: Escherichia coli, 124300, 24 h; read-out: DIZ; how it was run: as §4
Serratia marcescens [13] = test: Antibacterial activity against Serratia marcescens 155449 at 100 mg/ml after 24 hrs by agar-well diffusion technique; details: Serratia marcescens, 155449, 24 h; read-out: DIZ; how it was run: as §4
Bacillus subtilis [14] = test: Antibacterial activity against Bacillus subtilis 154921 at 100 mg/ml after 24 hrs by agar-well diffusion technique; details: Bacillus subtilis, 154921, 24 h; read-out: DIZ; how it was run: as §4

CN(C)c1ccc(/C=C(\C#N)C(=O)Nc2scc(-c3ccc(Cl)cc3)c2C#N)cc1
zone of inhibition at 1000 µg/mL (Staphylococcus aureus [1]): 0 mm | zone of inhibition at 1000 µg/mL (Bacillus subtilis [2]): 3.6 mm | zone of inhibition at 1000 µg/mL (Candida albicans [3]): 0 mm | zone of inhibition at 1000 µg/mL (Pseudomonas aeruginosa [4]): 6 mm | zone of inhibition at 1000 µg/mL (Escherichia coli [5]): 2 mm | zone of inhibition at 1000 µg/mL (Saccharomyces cerevisiae [6]): 0 mm | zone of inhibition at 1000 µg/mL (Serratia marcescens [7]): 2 mm

N#Cc1c(-c2ccccc2)csc1NC(=O)c1ccc(-c2ccccc2)[nH]c1=O
zone of inhibition at 1000 µg/mL (Staphylococcus aureus [1]): 0 mm | zone of inhibition at 1000 µg/mL (Bacillus subtilis [2]): 1.6 mm | zone of inhibition at 1000 µg/mL (Candida albicans [3]): 0 mm | zone of inhibition at 1000 µg/mL (Pseudomonas aeruginosa [4]): 5.3 mm | zone of inhibition at 1000 µg/mL (Escherichia coli [5]): 3.3 mm | zone of inhibition at 1000 µg/mL (Saccharomyces cerevisiae [6]): 1.3 mm | zone of inhibition at 1000 µg/mL (Serratia marcescens [7]): 2 mm

N#Cc1c(-c2ccccc2)csc1NC(=O)c1ccc(-c2cccs2)[nH]c1=O
zone of inhibition at 1000 µg/mL (Staphylococcus aureus [1]): 0 mm | zone of inhibition at 1000 µg/mL (Bacillus subtilis [2]): 2 mm | zone of inhibition at 1000 µg/mL (Candida albicans [3]): 0 mm | zone of inhibition at 1000 µg/mL (Pseudomonas aeruginosa [4]): 4 mm | zone of inhibition at 1000 µg/mL (Escherichia coli [5]): 2 mm | zone of inhibition at 1000 µg/mL (Saccharomyces cerevisiae [6]): 2 mm | zone of inhibition at 1000 µg/mL (Serratia marcescens [7]): 2 mm

Cc1cccc(-c2ccc(C(=O)Nc3scc(-c4ccccc4)c3C#N)c(=O)[nH]2)n1
zone of inhibition at 1000 µg/mL (Staphylococcus aureus [1]): 0 mm | zone of inhibition at 1000 µg/mL (Bacillus subtilis [2]): 0 mm | zone of inhibition at 1000 µg/mL (Candida albicans [3]): 0 mm | zone of inhibition at 1000 µg/mL (Pseudomonas aeruginosa [4]): 4 mm | zone of inhibition at 1000 µg/mL (Escherichia coli [5]): 0 mm | zone of inhibition at 1000 µg/mL (Saccharomyces cerevisiae [6]): 0 mm | zone of inhibition at 1000 µg/mL (Serratia marcescens [7]): 0 mm

C[C@@H]1C[C@@H]([C@H](O)CC2CC(=O)NC(=O)C2)C(=O)[C@@H](C)C1 [CYCLOHEXIMIDE]
zone of inhibition at 100000 µg/mL (Saccharomyces cerevisiae [8]): 40 mm | zone of inhibition at 100000 µg/mL (Candida albicans [9]): 0 mm

CC1(C)S[C@@H]2[C@H](NC(=O)Cc3ccccc3)C(=O)N2[C@H]1C(=O)O [PENICILLIN G]
zone of inhibition at 100000 µg/mL (Staphylococcus aureus [10]): 40 mm | zone of inhibition at 100000 µg/mL (Pseudomonas aeruginosa [11]): 30 mm | zone of inhibition at 100000 µg/mL (Escherichia coli [12]): 8.6 mm | zone of inhibition at 100000 µg/mL (Serratia marcescens [13]): 7 mm | zone of inhibition at 100000 µg/mL (Bacillus subtilis [14]): 4.6 mm
